# Measurements taken from ChEMBL document CHEMBL1138573, “Synthesis and molluscicidal activity of some new thiophene, thiadiazole and pyrazole derivatives” (2009).
# Tests used:
# Assay type in all cases: functional
# Biomphalaria alexandrina [1] = test: Molluscicidal activity against Biomphalaria alexandrina assessed as number of dead snail per 10 snails at 4 ppm after 24 hrs
# Summary of the method: (§1)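 Field-collected B. alexandrina snails held 45 days in the lab, fed daily on lettuce, and checked free of parasitic infection. Compound mixed with a few drops of Tween 20, then suspended in untreated raw River Nile water at seven concentrations of 4–16 ppm, in aerated glass jars. Ten snails of similar size (ca. 7 mm) per jar, kept 24 h at ambient temperature. Run three times and the mean number killed taken. LC50 and LC90 were derived from this mortality. Control was water with Tween 20. Follows WHO guidelines.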
# Biomphalaria alexandrina [2] = test: Molluscicidal activity against Biomphalaria alexandrina assessed as number of dead snail per 10 snails at 6 ppm after 24 hrs; summary of the method: as §1
# Biomphalaria alexandrina [3] = test: Molluscicidal activity against Biomphalaria alexandrina assessed as number of dead snail per 10 snails at 8 ppm after 24 hrs; summary of the method: as §1
# Biomphalaria alexandrina [4] = test: Molluscicidal activity against Biomphalaria alexandrina assessed as number of dead snail per 10 snails at 10 ppm after 24 hrs; summary of the method: as §1
# Biomphalaria alexandrina [5] = test: Molluscicidal activity against Biomphalaria alexandrina assessed as number of dead snail per 10 snails at 12 ppm after 24 hrs; summary of the method: as §1
# Biomphalaria alexandrina [6] = test: Molluscicidal activity against Biomphalaria alexandrina assessed as number of dead snail per 10 snails at 14 ppm after 24 hrs; summary of the method: as §1
# Biomphalaria alexandrina [7] = test: Molluscicidal activity against Biomphalaria alexandrina assessed as number of dead snail per 10 snails at 16 ppm after 24 hrs; summary of the method: as §1
# Biomphalaria alexandrina [8] = test: Molluscicidal activity against Biomphalaria alexandrina after 24 hrs; conditions: for LC50: Biomphalaria alexandrina, 24 h; summary of the method: as §1
Structure (SMILES),Activity (Biomphalaria alexandrina [1]),Activity (Biomphalaria alexandrina [2]),Activity (Biomphalaria alexandrina [3]),Activity (Biomphalaria alexandrina [4]),Activity (Biomphalaria alexandrina [5]),Activity (Biomphalaria alexandrina [6]),Activity (Biomphalaria alexandrina [7]),LC90 (Biomphalaria alexandrina [8]),LC50 (Biomphalaria alexandrina [8]),LC100 (Biomphalaria alexandrina [8])
CC(=O)/C(C(=O)c1ccccc1)=C1/SC(C(=O)c2ccccc2)=NN1c1ccc(C)cc1,2,3,5,8,10,10,10,9 ppm,5.5 µg/mL,
COc1ccc(N2N=C(C(=O)c3ccccc3)S/C2=C(/C(C)=O)C(=O)c2ccccc2)cc1,1,3,4,7,10,10,10,11 ppm,6 µg/mL,
Cc1n[nH]c(Nc2ccccc2)c1C(=O)c1ccccc1,1,3,4,8,9,10,10,18 ppm,13 µg/mL,
O=C(Nc1cc(Cl)c([N+](=O)[O-])cc1Cl)c1ccccc1O,,,,,,,,,,1 ppm
CCOC(=O)c1sc(Nc2ccccc2)c(C(=O)c2ccccc2)c1C,0,1,1,2,2,4,10,20 ppm,18 µg/mL,
CC(=O)/C(C(=O)c1ccccc1)=C1/SC(C(=O)c2ccccc2)=NN1c1ccccc1,2,2,4,6,9,10,10,10 ppm,8 µg/mL,
CC(=O)c1sc(Nc2ccccc2)c(C(=O)c2ccccc2)c1C,1,3,5,8,8,10,10,22 ppm,16 µg/mL,
Cc1c(C(=O)c2ccccc2)sc(Nc2ccccc2)c1C(=O)c1ccccc1,1,4,5,6,9,10,10,20 ppm,15.6 µg/mL,
Cc1c(C(=O)O)sc(Nc2ccccc2)c1C(=O)c1ccccc1,1,2,3,5,6,8,10,23 ppm,19 µg/mL,
